Columns and labels:
[1] = molecular target: T1, 85/88 kDa calcium-independent phospholipase A2 (Homo sapiens) (UniProt O60733); assay: Inhibition of human group VIA iPLA2 at 0.091 mol fraction using arachidonyl-1-14C PAPC by mixed micelles modified Dole assay
T1 sequence (whole entry): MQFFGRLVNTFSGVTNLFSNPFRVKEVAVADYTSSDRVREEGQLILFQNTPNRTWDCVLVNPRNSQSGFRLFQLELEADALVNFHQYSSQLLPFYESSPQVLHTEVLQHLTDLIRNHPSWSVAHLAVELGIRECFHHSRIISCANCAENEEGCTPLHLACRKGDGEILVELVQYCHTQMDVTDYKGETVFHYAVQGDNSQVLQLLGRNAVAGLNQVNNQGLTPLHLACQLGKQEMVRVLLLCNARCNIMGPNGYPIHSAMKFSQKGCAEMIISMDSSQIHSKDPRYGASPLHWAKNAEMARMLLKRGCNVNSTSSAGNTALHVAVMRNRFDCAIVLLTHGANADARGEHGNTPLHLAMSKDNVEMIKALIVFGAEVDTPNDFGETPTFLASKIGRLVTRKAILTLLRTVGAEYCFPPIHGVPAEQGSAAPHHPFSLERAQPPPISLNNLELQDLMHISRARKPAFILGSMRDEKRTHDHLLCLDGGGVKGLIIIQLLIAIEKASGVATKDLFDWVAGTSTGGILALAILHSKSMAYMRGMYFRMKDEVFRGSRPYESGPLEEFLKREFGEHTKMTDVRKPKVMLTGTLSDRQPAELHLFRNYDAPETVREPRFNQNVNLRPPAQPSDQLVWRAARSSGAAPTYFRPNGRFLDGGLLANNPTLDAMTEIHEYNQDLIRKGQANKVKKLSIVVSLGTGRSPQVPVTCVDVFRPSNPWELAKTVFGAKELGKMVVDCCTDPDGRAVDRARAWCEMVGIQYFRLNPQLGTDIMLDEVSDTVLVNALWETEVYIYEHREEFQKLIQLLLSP
Outline: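 Substrate micelles: 400 μM Triton X-100, 98.3 μM PAPC, 1.7 μM arachidonyl-1-14C PAPC. Buffer: 100 mM HEPES pH 7.5, 2 mM ATP, 4 mM DTT. Inhibitor tested at 0.091 mole fraction from a 5 mM DMSO stock; percent inhibition determined.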

[2] = molecular target: T2, Cytosolic phospholipase A2 (Homo sapiens) (UniProt P47712); assay: Inhibition of human group IVA cPLA2 at 0.091 mol fraction using arachidonyl-1-14C PAPC by mixed micelles modified Dole assay
T2 sequence (whole entry): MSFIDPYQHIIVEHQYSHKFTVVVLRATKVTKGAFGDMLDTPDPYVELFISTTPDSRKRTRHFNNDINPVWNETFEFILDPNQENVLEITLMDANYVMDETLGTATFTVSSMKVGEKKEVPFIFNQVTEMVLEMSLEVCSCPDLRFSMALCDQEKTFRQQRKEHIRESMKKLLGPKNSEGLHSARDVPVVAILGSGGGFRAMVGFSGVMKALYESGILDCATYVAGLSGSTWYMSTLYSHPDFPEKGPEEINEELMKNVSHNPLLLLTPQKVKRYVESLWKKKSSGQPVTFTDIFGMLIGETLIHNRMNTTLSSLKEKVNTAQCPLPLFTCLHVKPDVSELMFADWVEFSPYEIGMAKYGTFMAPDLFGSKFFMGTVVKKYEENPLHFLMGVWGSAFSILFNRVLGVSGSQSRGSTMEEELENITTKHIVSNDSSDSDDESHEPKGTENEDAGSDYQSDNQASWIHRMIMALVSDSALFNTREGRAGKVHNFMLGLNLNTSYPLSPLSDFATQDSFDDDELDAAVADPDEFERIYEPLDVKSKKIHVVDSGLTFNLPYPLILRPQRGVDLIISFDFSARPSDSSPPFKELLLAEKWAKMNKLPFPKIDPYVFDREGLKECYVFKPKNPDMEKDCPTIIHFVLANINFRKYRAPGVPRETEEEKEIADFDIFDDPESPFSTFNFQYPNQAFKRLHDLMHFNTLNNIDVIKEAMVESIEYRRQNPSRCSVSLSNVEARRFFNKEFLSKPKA
Outline: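 Buffer: 100 mM HEPES pH 7.5 with 90 μM CaCl2, 2 mM DTT and 0.1 mg/ml BSA. Inhibitor screened at 0.091 mole fraction, added from a 5 mM DMSO stock; percent inhibition recorded.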

[3] = molecular target: T3, Phospholipase A2 group V (Homo sapiens) (UniProt P39877); assay: Inhibition of human group V sPLA2 at 0.091 mol fraction using arachidonyl-1-14C PAPC by mixed micelles modified Dole assay
T3 sequence (whole entry): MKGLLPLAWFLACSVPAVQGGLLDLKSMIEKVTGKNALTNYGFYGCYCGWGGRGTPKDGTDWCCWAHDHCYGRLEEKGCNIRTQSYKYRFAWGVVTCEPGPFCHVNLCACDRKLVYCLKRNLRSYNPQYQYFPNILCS

[4] = molecular target: T1, 85/88 kDa calcium-independent phospholipase A2 (Homo sapiens); assay: Inhibition of human group VIA iPLA2 using arachidonyl-1-14C PAPC by mixed micelles modified Dole assay
Outline: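 Run in the same micelle substrate (Triton X-100/PAPC/14C-PAPC) in 100 mM HEPES pH 7.5, 2 mM ATP and 4 mM DTT, on compounds showing over 95% inhibition in the screen. Percent inhibition plotted against log mole fraction; XI(50) and its error obtained by nonlinear regression.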

Row | SMILES | inhibition [1] [%] | inhibition [2] [%] | inhibition [3] [%] | XI50 [4]
1 | COc1ccc(CCSCC(=O)C(F)(F)C(F)(F)F)cc1 | 100 | 61 | 28 | 0.00012
2 | COc1ccc(CCSCC(=O)C(F)(F)F)cc1 | 96 | 60 | < 25 | 9e-05
3 | O=C(CSCCc1ccc2ccccc2c1)C(F)(F)F | 99 | 88 | 32 | 0.0002
4 | O=C(CSCCc1ccccc1)C(F)(F)C(F)(F)F | 99 | < 25 | < 25 | 0.00015
5 | COc1ccc(CCCCC(=O)c2noc(C(C)(C)C)n2)cc1 | 64 | 52 | 35 | 
6 | COc1ccc(CCSCC(=O)c2noc(C(C)(C)C)n2)cc1 | 98 | 70 | 38 | 0.0057
